Laboratory results reported in ChEMBL document CHEMBL4311975, “Exploration of the antibiotic potentiating activity of indolglyoxylpolyamines” (Eur J Med Chem, 2019).
pIC50: −log10 of the molar value. ≈ marks a conversion by molar mass, not a printed value.

What was measured:
[1] = Hemolytic activity against Sprague-Dawley rat RBC assessed as release of hemoglobin at 50 uM incubated for 1 hr relative to control; type: ADME, cell-based, Erythrocyte; settings: red blood cells (erythrocytes), read-out: Activity
Summary of the method: (§1)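 Fresh Sprague-Dawley rat erythrocytes were washed in saline and resuspended at 2% v/v. Cells were incubated with compound in DMSO/PBS for 1 h at 37 °C, then centrifuged at 200 g, and supernatant absorbance read at 540 nm. Results were normalised to DMSO/PBS (0%) and 0.1% Triton X-100 (100%). Single-point testing used 50 μM; HC50 came from 10-point curves. Means of three experiments.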

Cryptococcus neoformans = assay: Antifungal activity against Cryptococcus neoformans ATCC 208821 assessed as growth inhibition incubated for 36 hrs by resazurin dye based assay; type: functional; settings: ATCC 208821, 36 h
Summary of the method: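 Cryptococcus was grown 3 days on YPD agar at 30 °C, suspended, and diluted in YNB broth to 2.5×10^3 CFU/mL. Cells were exposed to 0.008–32 μg/mL compound (final), in duplicate, for 36 h at 35 °C without shaking. Resazurin (0.006% final) was added for a further 3 h. MIC was read from absorbance at OD570–600. Means, n = 2.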

Pseudomonas aeruginosa [2] = assay: Potentiation of erythromycin-induced antibacterial activity against Pseudomonas aeruginosa ATCC 27853 assessed as concentration required to restore 2 ug/ml erythromycin activity measured after 18 hrs; type: functional
Escherichia coli [3] = assay: Antibacterial activity against Escherichia coli ATCC 25922 assessed as growth inhibition incubated for 18 hrs by broth dilution method; type: functional; settings: ATCC 25922, 18 h
Summary of the method: (§2)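 Broth microdilution following CA-SFM recommendations. Inoculum was 10^5 CFU in Mueller-Hinton broth with two-fold serial drug dilutions. Plates were incubated 18 h at 37 °C. MIC was the lowest concentration giving complete inhibition of visible growth. Values are means, n = 3.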

Escherichia coli [4] = assay: Potentiation of nalidixic acid-induced antibacterial activity against Escherichia coli ATCC 25922 assessed as concentration required to restore 2 ug/ml nalidixic acid activity measured after 18 hrs; type: functional
Pseudomonas aeruginosa [5] = assay: Potentiation of doxycycline-induced antibacterial activity against Pseudomonas aeruginosa ATCC 27853 assessed as concentration required to restore 2 ug/ml doxycycline activity measured after 18 hrs; type: functional
Summary of the method: (§3)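 Inoculum was 5×10^5 CFU in MHB with two-fold serial dilutions of adjuvant plus fixed doxycycline at 2 μg/mL. […] Repeated independently in triplicate.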

Escherichia coli [6] = assay: Potentiation of chloramphenicol-induced antibacterial activity against Escherichia coli ATCC 25922 assessed as concentration required to restore 2 ug/ml chloramphenicol activity measured after 18 hrs; type: functional
Acinetobacter baumannii [7] = assay: Potentiation of chloramphenicol-induced antibacterial activity against Acinetobacter baumannii AYE assessed as concentration required to restore 2 ug/ml chloramphenicol activity measured after 18 hrs; type: functional
Klebsiella pneumoniae [8] = assay: Potentiation of doxycycline-induced antibacterial activity against Klebsiella pneumoniae ATCC 13443 assessed as concentration required to restore 2 ug/ml doxycycline activity measured after 18 hrs; type: functional; summary of the method: as §3
[9] = tested on: Staphylococcus intermedius; assay: Antibacterial activity against Staphylococcus intermedius 1051997 assessed as growth inhibition incubated for 18 hrs by broth dilution method; type: functional; settings: Staphylococcus intermedius, 1051997, 18 h; summary of the method: as §2
Escherichia coli [10] = assay: Potentiation of erythromycin-induced antibacterial activity against Escherichia coli ATCC 25922 assessed as concentration required to restore 2 ug/ml erythromycin activity measured after 18 hrs; type: functional
Acinetobacter baumannii [11] = assay: Potentiation of erythromycin-induced antibacterial activity against Acinetobacter baumannii AYE assessed as concentration required to restore 2 ug/ml erythromycin activity measured after 18 hrs; type: functional
Pseudomonas aeruginosa [12] = assay: Potentiation of nalidixic acid-induced antibacterial activity against Pseudomonas aeruginosa ATCC 27853 assessed as concentration required to restore 2 ug/ml nalidixic acid activity measured after 18 hrs; type: functional
Acinetobacter baumannii [13] = assay: Antibacterial activity against Acinetobacter baumannii ATCC 19606 assessed as growth inhibition incubated for 18 hrs by resazurin dye based assay; type: functional; settings: ATCC 19606 = CIP 70.34 = JCM 6841, 18 h
Summary of the method: (§4)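 Overnight cultures were diluted 40-fold in MHB and grown 1.5–2 h at 37 °C to mid-log phase. Cells were added at 5×10^5 CFU/mL final to two-fold compound dilutions (0.008–32 μg/mL final), in duplicate, for 18 h at 37 °C. Resazurin (0.001% final) was added for 2 h and MIC read by eye. Means, n = 2.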

L6 = assay: Cytotoxicity against rat L6 cells measured after 72 hrs by alamar blue assay; type: cell-based; settings: L6, 72 h
Summary of the method: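 Rat L6 myoblasts, 4×10^4/well in RPMI 1640 with L-glutamine and 10% FBS, received seven 3-fold dilutions (90 to 0.123 μg/mL) for 72 h. Alamar Blue was added for 2 h and fluorescence read at ex 536/em 588 nm. Podophyllotoxin served as reference. Means, n = 2.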

Escherichia coli [14] = assay: Potentiation of doxycycline-induced antibacterial activity against Escherichia coli ATCC 25922 assessed as concentration required to restore 2 ug/ml doxycycline activity measured after 18 hrs; type: functional; summary of the method: as §3
Acinetobacter baumannii [15] = assay: Potentiation of nalidixic acid-induced antibacterial activity against Acinetobacter baumannii AYE assessed as concentration required to restore 2 ug/ml nalidixic acid activity measured after 18 hrs; type: functional
Pseudomonas aeruginosa [16] = assay: Potentiation of chloramphenicol-induced antibacterial activity against Pseudomonas aeruginosa ATCC 27853 assessed as concentration required to restore 2 ug/ml chloramphenicol activity measured after 18 hrs; type: functional
Candida albicans = assay: Antifungal activity against Candida albicans ATCC 90028 assessed as growth inhibition incubated for 36 hrs by resazurin dye based assay; type: functional; settings: ATCC 90028, 36 h
Summary of the method: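 Yeast was grown 3 days on YPD agar at 30 °C. Colonies were suspended and diluted in YNB broth to 2.5×10^3 CFU/mL, then added to two-fold compound dilutions (0.008–32 μg/mL final), in duplicate. Plates stood 36 h at 35 °C without shaking. Means, n = 2.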

[17] = Hemolytic activity against Sprague-Dawley rat RBC assessed as release of hemoglobin incubated for 1 hr; type: ADME, cell-based, Erythrocyte; settings: red blood cells (erythrocytes); summary of the method: as §1
Pseudomonas aeruginosa [18] = assay: Antibacterial activity against Pseudomonas aeruginosa ATCC 27853 assessed as growth inhibition incubated for 18 hrs by broth dilution method; type: functional; settings: ATCC 27853, 18 h; summary of the method: as §2
Klebsiella pneumoniae [19] = assay: Potentiation of erythromycin-induced antibacterial activity against Klebsiella pneumoniae ATCC 13443 assessed as concentration required to restore 2 ug/ml erythromycin activity measured after 18 hrs; type: functional
Acinetobacter baumannii [20] = assay: Potentiation of doxycycline-induced antibacterial activity against Acinetobacter baumannii AYE assessed as concentration required to restore 2 ug/ml doxycycline activity measured after 18 hrs; type: functional; summary of the method: as §3
Klebsiella pneumoniae [21] = assay: Potentiation of chloramphenicol-induced antibacterial activity against Klebsiella pneumoniae ATCC 13443 assessed as concentration required to restore 2 ug/ml chloramphenicol activity measured after 18 hrs; type: functional
Klebsiella pneumoniae [22] = assay: Antibacterial activity against Klebsiella pneumoniae ATCC 700603 assessed as growth inhibition incubated for 18 hrs by resazurin dye based assay; type: functional; settings: Klebsiella pneumoniae, 700603, 18 h; summary of the method: as §4
Staphylococcus aureus = assay: Antibacterial activity against Staphylococcus aureus ATCC 25923 assessed as growth inhibition incubated for 18 hrs by broth dilution method; type: functional; settings: ATCC 25923, 18 h; summary of the method: as §2
Klebsiella pneumoniae [23] = assay: Potentiation of nalidixic acid-induced antibacterial activity against Klebsiella pneumoniae ATCC 13443 assessed as concentration required to restore 2 ug/ml nalidixic acid activity measured after 18 hrs; type: functional
[24] = Cytotoxicity against human HEK293 cells measured after 20 hrs by resazurin dye based fluorescence assay; type: cell-based
Summary of the method: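 HEK293 cells, 5,000/well in DMEM with 10% FBS, were exposed to compound for 20 h at 37 °C, 5% CO2. Resazurin (100 μM final) was added for 3 h, then fluorescence read at ex 560/em 590. Signal was normalised to tamoxifen (74 μg/mL, 0%) and untreated growth (100%), and CC50 came from dose-response fitting. Top dose 32 μg/mL. Means, n = 2.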

MIC (Cryptococcus neoformans) [µM]	MIC (Escherichia coli [3]) [µM]	MIC (Acinetobacter baumannii [13]) [µM]	MIC (Candida albicans) [µM]	MIC (Pseudomonas aeruginosa [18]) [µM]	Structure (SMILES)	hemolysis at 1 h, 50 µM [1] [%]	Activity (Pseudomonas aeruginosa [2]) [µM]	Activity (Escherichia coli [4]) [µM]	Activity (Pseudomonas aeruginosa [5]) [µM]	Activity (Escherichia coli [6]) [µM]	Activity (Acinetobacter baumannii [7]) [µM]	Activity (Klebsiella pneumoniae [8]) [µM]	Activity (Escherichia coli [10]) [µM]	Activity (Acinetobacter baumannii [11]) [µM]	Activity (Pseudomonas aeruginosa [12]) [µM]	pIC50 (L6)	Activity (Escherichia coli [14]) [µM]	Activity (Acinetobacter baumannii [15]) [µM]	Activity (Pseudomonas aeruginosa [16]) [µM]	Activity (Klebsiella pneumoniae [19]) [µM]	further results
1.1 (≈ 0.773 µg/mL)	100 (≈ 70.2 µg/mL)	> 34	17.2 (≈ 12.1 µg/mL)	100 (≈ 70.2 µg/mL)	O=C(NCCCNCCCCNCCCNC(=O)C(=O)c1c[nH]c2cc(Br)ccc12)C(=O)c1c[nH]c2cc(Br)ccc12	91	200	>200	6.25 to 12.5	>200	>200	6.25	50	25	50	5.11	6.25	200	>200	50	MIC [9]: 3.12 µM (≈ 2.2 µg/mL); HC50 at 1 h [17]: 20 µM; Activity (Acinetobacter baumannii [20]): 25 µM; Activity (Klebsiella pneumoniae [21]): 200 µM; MIC (Klebsiella pneumoniae [22]): > 34 µM; MIC (Staphylococcus aureus): 6.25 µM (≈ 4.39 µg/mL); Activity (Klebsiella pneumoniae [23]): 25 µM
> 38.4	> 200	> 38.4	38.4 (≈ 23.2 µg/mL)	> 200	COc1cccc2c(C(=O)C(=O)NCCCNCCCCNCCCNC(=O)C(=O)c3c[nH]c4c(OC)cccc34)c[nH]c12	0	100	>200	3.75 to 7.5	>200	>200	>200	>200	>200	60	4.21	3.75	>200	30	>200	Activity (Acinetobacter baumannii [20]): 15 µM; Activity (Klebsiella pneumoniae [21]): >200 µM; CC50 at 20 h [24]: 27.1 µM; MIC (Klebsiella pneumoniae [22]): > 38.4 µM; MIC (Staphylococcus aureus): 15 µM (≈ 9.07 µg/mL); Activity (Klebsiella pneumoniae [23]): >200 µM
